According to ChEMBL document CHEMBL1154004, “Relationships between the structures of flavanone derivatives and their effects in enhancing early growth response-1 gene expression” (2009):
The source made the active and inactive calls. No cut-off for these calls is given here.

Assays:
[1] = tested on: HEK293; assay: Increase in EGR1 mRNA expression in human HEK293 cells at 20 ug/mL after 6 to 12 hrs by dual-glo luciferase assay relative to control; type: functional
Outline: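 Egr-1 promoter reporter assay after transient transfection. Activity is the level with compound divided by the compound-free control level, with the control set at 1.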

[2] = tested on: HeLa; assay: Increase in EGR1 mRNA expression in human HeLa cells after 1 hr by Western blotting; type: functional, cell-based; conditions: in the assay text read “EGR1 protein expression” for “EGR1 mRNA expression”
Outline: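 Human cervix carcinoma HeLa cells were left untreated or exposed to compound at 10, 20 or 40 for 1 h. Egr-1 protein level was then examined by Western blot.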

Compound | fold change (FC) [1] | Activity [2]
Cc1ccc(C2CC(=O)c3cc(Cl)ccc3O2)cc1 (centres undefined) | 0.8 | 
O=C1CC(c2ccccc2)Oc2ccccc21 (centres undefined) [FLAVANONE] | 2.3 | 
O=C1CC(c2ccccc2O)Oc2ccc(O)cc21 (centres undefined) | 1.2 | 
COc1ccc2c(c1)C(=O)CC(c1cccc(OC)c1OC)O2 (centres undefined) | 3.9 | 
O=C1CC(c2ccc(O)cc2)Oc2ccccc21 (centres undefined) [4'-HYDROXY-FLAVANONE] | 1.4 | 
COc1ccc(C2CC(=O)c3ccccc3O2)cc1 (centres undefined) | 1.2 | 
COc1cc(O)cc2c1C(=O)CC(c1ccccc1)O2 (centres undefined) | 1 | 
O=C1CC(c2ccccc2)Oc2c(Cl)cccc21 (centres undefined) | 1.7 | 
COc1cc([C@@H]2CC(=O)c3c(O)cc(O)cc3O2)ccc1O [HOMOERIODICTYOL] | 1.2 | 
O=C1CC(c2ccc(F)cc2)Oc2c(Cl)cccc21 (centres undefined) | 2.4 | 
O=C1CC(c2ccccc2O)Oc2ccccc21 (centres undefined) [2'-HYDROXY-FLAVANONE] | 4.2 | Active
COc1cc(C2CC(=O)c3ccccc3O2)ccc1O (centres undefined) | 5.1 | 
COc1ccc2c(c1)C(=O)CC(c1ccc(OC)c(OC)c1)O2 (centres undefined) | 0.7 | 
COc1cc(O)c2c(c1)O[C@H](c1ccccc1)CC2=O [PINOSTROBIN] | 1.6 | 
O=C1C[C@@H](c2ccccc2)Oc2cc(O)cc(O)c21 [PINOCEMBRIN] | 0.4 | 
O=C1CC(c2ccccc2)Oc2cc(O)ccc21 (centres undefined) [7-HYDROXYFLAVANONE] | 2.1 | 
COc1cccc(C2CC(=O)c3cc(OC)ccc3O2)c1 (centres undefined) | 2.5 | 
O=C1CC(c2ccccc2)Oc2ccc(O)cc21 (centres undefined) | 1.3 | 
O=C1C[C@@H](c2ccc(O)c(O)c2)Oc2cc(O)cc(O)c21 [ERIODICTYOL] | 2.1 | 

Compound | fold change (FC) [1] | Activity [2]
O=C1c2ccc(O)cc2O[C@@H](c2cc(O)c(O)c(O)c2)[C@@H]1O [DIHYDROROBINETIN] | 0.7 | 
COc1ccc([C@@H]2CC(=O)c3c(O)cc(O)cc3O2)cc1O [HESPERETIN] | 2.4 | 
COc1ccc(C2CC(=O)c3c(OC)cc(OC)cc3O2)cc1 (centres undefined) | 0.7 | 
COc1ccc2c(c1)OC(c1ccccc1)CC2=O (centres undefined) | 1.1 | 
O=C1c2c(O)cc(O)cc2OC(c2ccc(O)c(O)c2)C1O (centres undefined) [TAXIFOLIN] | 1.3 | 
COc1cc(OC)c2c(c1)OC(c1ccccc1)CC2=O (centres undefined) [DIMETHYLPINOCEMBRIN] | 1.9 | 
COc1cccc2c1C(=O)CC(c1ccccc1)O2 (centres undefined) | 3.6 | 
COc1ccc(C2CC(=O)c3ccccc3O2)cc1OC (centres undefined) | 4.3 | 
O=C1C[C@@H](c2ccc(O)cc2)Oc2cc(O)cc(O)c21 [NARINGENIN] | 1.2 | 
COc1ccc2c(c1)OC(c1cc(OC)c(OC)c(OC)c1)CC2=O (centres undefined) | 1 | 
COc1ccc2c(c1)C(=O)CC(c1ccccc1)O2 (centres undefined) | 1.6 | 
COc1cc(O)c2c(c1)OC(c1ccc(O)cc1)CC2=O (centres undefined) | 0.4 | 
COc1ccc(C2CC(=O)c3cc(OC)ccc3O2)c(OC)c1 (centres undefined) | 1.5 | 
O=C1CC(c2cccc(O)c2)Oc2ccccc21 (centres undefined) [3'-HYDROXYFLAVANONE] | 6.7 | Active
COc1ccc(C2CC(=O)c3cc(Cl)ccc3O2)cc1OC (centres undefined) | 0.7 | 
COc1cc(C2CC(=O)c3c(O)cc(O)cc3O2)cc(OC)c1OC (centres undefined) | 1.2 | 
Cc1ccc(C2CC(=O)c3cccc(Cl)c3O2)cc1 (centres undefined) | 1.3 | 
O=C1c2ccc(O)cc2OC(c2ccc(O)c(O)c2)C1O (centres undefined) | 1.3 | 
